# Tests used:
# Mus musculus [1] = assay: Total […] dose against Staphylococcus aureus after sc administration (1+5 hr post infection) to mouse; details: in vivo
# Bacteroides fragilis = assay: compound was tested for antibacterial activity Bacteroides fragilis NCTC 10581.; format: functional
# Escherichia coli [2] = assay: compound was tested for antibacterial activity against Escherichia coli DC0.; format: functional
# [3] = Pharmacokinetic parameter Tmax was determined in blood level in mouse after oral administration.; format: ADME, organism-based
# How it was run: (§1)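 CD1 male mice (18–22 g), nonfasted, groups of five; 50 mg/kg in 0.2 mL, dissolved in 10% ethanol then diluted 1:9 with 1% HPMC in water (po) or PBS pH 7.3 (sc). Blood sampled 5–240 min; levels by Bacillus subtilis agar bioassay (pH 7.0, 30 °C overnight) against standards in heparinized mouse blood.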
# Pseudomonas aeruginosa = assay: compound was tested for antibacterial activity against Pseudomonas aeruginosa K799 wt.; format: functional
# How it was run: (§2)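 Broth microdilution in Mueller–Hinton broth; overnight broth cultures added to final 5 × 10^5 cfu/mL; incubated 37 °C, 18 h. MIC (µg/mL) taken as lowest concentration inhibiting growth.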
# Moraxella catarrhalis = assay: compound was tested for antibacterial activity against Moraxella catarrhalis 1502.; format: functional
# How it was run: (§3)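 Broth microdilution in Mueller–Hinton broth supplemented (final) with 5% heat-inactivated horse serum, 0.02 mg/mL hematin and 0.08 mg/mL NAD; inoculum 5 × 10^5 cfu/mL from overnight broth cultures; 37 °C for 18 h; MIC (µg/mL) read as lowest concentration inhibiting growth.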
# Mus musculus [4] = assay: Pharmacokinetic parameter AUC was determined in blood level in mouse after subcutaneous administration.; format: ADME, organism-based; details: in vivo, sc
# How it was run: as §1
# Mus musculus [5] = assay: Pharmacokinetic parameter Cmax was determined in blood level in mouse after subcutaneous administration.; format: ADME, organism-based; parameters: route subcutaneous; details: in vivo, sc
# How it was run: as §1
# [6] = Pharmacokinetic parameter Cmax was determined in blood level in mouse after oral administration.; format: ADME, organism-based; parameters: route oral
# How it was run: as §1
# Mus musculus [7] = assay: Pharmacokinetic parameter AUC was determined in blood level in mouse after oral administration.; format: ADME, organism-based; details: in vivo
# How it was run: as §1
# Staphylococcus aureus [8] = assay: compound was tested for antibacterial activity against Staphylococcus aureus F 89.; format: functional
# How it was run: as §2
# Streptococcus pneumoniae = assay: compound was tested for antibacterial activity against Strep. pneumoniae 1761.; format: functional
# How it was run: as §3
# Streptococcus pyogenes = assay: compound was tested for antibacterial activity against Streptococcus pyogenes CN10.; format: functional
# How it was run: as §3
# Staphylococcus aureus [9] = assay: compound was tested for antibacterial activity against Staphylococcus aureus C 37.; format: functional
# Haemophilus influenzae = assay: compound was tested for antibacterial activity against Haemophilus influenzae Q1.; format: functional
# How it was run: as §3
# Staphylococcus aureus [10] = assay: compound was tested for antibacterial activity against Staphylococcus aureus NCTC 6571.; format: functional
# How it was run: as §2
# Enterococcus faecalis = assay: compound was tested for antibacterial activity against Ent. faecalis I; format: functional
# How it was run: as §2
# Escherichia coli [11] = assay: compound was tested for antibacterial activity against Escherichia coli DC2.; format: functional
# How it was run: as §2
# [12] = Pharmacokinetic parameter Tmax was determined in blood level in mouse after subcutaneous administration.; format: ADME, organism-based; details: sc
# How it was run: as §1
# Proteus mirabilis = assay: compound was tested for antibacterial activity against Pr. mirabilis C889.; format: functional
# How it was run: as §2
# Enterobacter cloacae = assay: compound was tested for antibacterial activity against Ent. cloacae N1.; format: functional
# Klebsiella pneumoniae = assay: compound was tested for antibacterial activity against Klebsiella pneumoniae E70.; format: functional
# How it was run: as §2
# [13] = test system: Staphylococcus epidermidis; assay: compound was tested for antibacterial activity aagainst Staphylococcus epidermidis PHLN 20.; format: functional
# How it was run: as §2
# Isoleucine--tRNA ligase [14] = target: T1, Isoleucine--tRNA ligase (Staphylococcus aureus, UniProt P41972); assay: compound was tested for inhibitory activity of isoleucyl-tRNA synthetase (IRS).; format: functional
# T1 sequence (P41972 whole entry): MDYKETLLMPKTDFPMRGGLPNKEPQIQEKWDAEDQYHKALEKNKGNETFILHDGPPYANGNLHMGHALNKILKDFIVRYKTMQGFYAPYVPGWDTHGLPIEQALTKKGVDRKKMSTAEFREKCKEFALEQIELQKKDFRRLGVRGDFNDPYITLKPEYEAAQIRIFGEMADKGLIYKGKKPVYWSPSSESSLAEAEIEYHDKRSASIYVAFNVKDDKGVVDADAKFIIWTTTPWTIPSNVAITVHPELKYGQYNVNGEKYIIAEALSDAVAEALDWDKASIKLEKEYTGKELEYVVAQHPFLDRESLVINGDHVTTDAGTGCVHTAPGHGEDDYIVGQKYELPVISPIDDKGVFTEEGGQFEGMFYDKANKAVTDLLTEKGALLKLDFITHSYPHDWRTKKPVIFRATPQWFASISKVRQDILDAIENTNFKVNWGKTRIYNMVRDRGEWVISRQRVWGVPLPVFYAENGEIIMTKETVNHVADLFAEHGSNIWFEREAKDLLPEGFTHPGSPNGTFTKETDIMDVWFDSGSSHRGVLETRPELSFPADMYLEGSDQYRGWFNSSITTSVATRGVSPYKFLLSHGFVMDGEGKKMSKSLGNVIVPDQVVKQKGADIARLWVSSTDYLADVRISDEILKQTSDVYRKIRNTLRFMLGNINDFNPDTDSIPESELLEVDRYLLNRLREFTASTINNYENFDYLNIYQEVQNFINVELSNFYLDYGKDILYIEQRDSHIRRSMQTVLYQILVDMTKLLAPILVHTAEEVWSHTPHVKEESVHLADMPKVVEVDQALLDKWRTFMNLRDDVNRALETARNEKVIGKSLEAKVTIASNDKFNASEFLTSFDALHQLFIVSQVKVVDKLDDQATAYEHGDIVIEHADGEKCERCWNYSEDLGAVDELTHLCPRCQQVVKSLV
# Mus musculus [15] = assay: Total […] dose against Staphylococcus aureus after […] administration (1+5 hr post infection) to mouse; format: organism-based; details: in vivo, po
# How it was run: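 CD1 male mice, groups of five, infected ip with S. aureus Smith, 1.3 × 10^10 cfu (po groups) or 5 × 10^9 cfu (sc groups); dosed po or sc at 1 + 5 h postinfection, 0.2 mL/mouse. CD50 = total dose protecting 50% of mice from death, scored day 2 postinfection.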
# Staphylococcus aureus [16] = assay: Minimum inhibitory activity against Staphylococcus aureus C 7; format: functional
# How it was run: as §2
# Staphylococcus aureus [17] = assay: Minimum inhibitory activity against Staphylococcus aureus NCTC 6571; format: functional
# How it was run: as §2
# Staphylococcus aureus [18] = assay: Minimum inhibitory activity against Staphylococcus aureus 11481; format: functional
# How it was run: as §2
# Isoleucine--tRNA ligase [19] = target: T1, Isoleucine--tRNA ligase; assay: Inhibitory activity against isoleucyl-tRNA synthetase (IRS) of Staphylococcus aureus NCTC 6571
# Isoleucine--tRNA ligase [20] = target: T1, Isoleucine--tRNA ligase; assay: Inhibitory activity against isoleucyl-tRNA synthetase (IRS) of Staphylococcus aureus 11481; format: functional
# Isoleucine--tRNA ligase [21] = target: T1, Isoleucine--tRNA ligase; assay: Inhibitory activity against isoleucyl-tRNA synthetase (IRS) of Staphylococcus aureus; format: functional
# [22] = target: Isoleucine--tRNA ligase, Staphylococcus aureus (UniProt P41972); assay: compound was tested for inhibitory activity of isoleucyl-tRNA synthetase (IRS).
Structure (SMILES),MIC (Bacteroides fragilis) [µg/mL],MIC (Escherichia coli [2]) [µg/mL],MIC (Pseudomonas aeruginosa) [µg/mL],MIC (Moraxella catarrhalis) [µg/mL],MIC (Staphylococcus aureus [8]) [µg/mL],MIC (Streptococcus pneumoniae) [µg/mL],MIC (Streptococcus pyogenes) [µg/mL],MIC (Staphylococcus aureus [9]) [µg/mL],MIC (Haemophilus influenzae) [µg/mL],MIC (Staphylococcus aureus [10]) [µg/mL],MIC (Enterococcus faecalis) [µg/mL],MIC (Escherichia coli [11]) [µg/mL],MIC (Proteus mirabilis) [µg/mL],MIC (Enterobacter cloacae) [µg/mL],MIC (Klebsiella pneumoniae) [µg/mL],MIC [13] [µg/mL],IC50 (Isoleucine--tRNA ligase [21]) [nM],further results
C/C(=C\c1ncc(-c2ccc([N+](=O)[O-])o2)o1)C[C@@H]1OC[C@H](C[C@@H]2O[C@H]2[C@@H](C)[C@H](C)O)[C@@H](O)[C@H]1O,2,16,> 64,< 0.06,4,< 0.06,< 0.06,4,< 0.06,< 0.06,16,< 0.06,> 64,4,> 64,< 0.06,,CD50 (Mus musculus [1]): 1.2 mg/kg; Tmax [3]: 15 min; AUC (Mus musculus [4]): 2407 ug m-1 min-1; Cmax (Mus musculus [5]): 30500 ng/mL; Cmax [6]: 28700 ng/mL; AUC (Mus musculus [7]): 1734 ug m-1 min-1; Tmax [12]: 5 min; IC50 (Isoleucine--tRNA ligase [14]): 400 µg/mL; CD50 (Mus musculus [15]): 3.2 mg/kg
C/C(=C\c1ncc(-c2ccc([N+](=O)[O-])s2)o1)C[C@@H]1OC[C@H](C[C@@H]2O[C@H]2[C@@H](C)[C@H](C)O)[C@@H](O)[C@H]1O,2,> 64,> 64,< 0.06,8,< 0.06,< 0.06,8,< 0.06,0.125,> 64,< 0.06,> 64,> 64,> 64,< 0.06,,MIC (Staphylococcus aureus [16]): 32 µg/mL; MIC (Staphylococcus aureus [17]): 0.13 µg/mL; MIC (Staphylococcus aureus [18]): 8 µg/mL; IC50 (Isoleucine--tRNA ligase [19]): 6.67 nM; IC50 (Isoleucine--tRNA ligase [20]): 243 nM
C/C(=C\c1ncc(-c2ccc([N+](=O)[O-])cc2)o1)C[C@@H]1OC[C@H](C[C@@H]2O[C@H]2[C@@H](C)[C@H](C)O)[C@@H](O)[C@H]1O,> 64,64,> 64,1,> 64,< 0.06,0.125,> 64,0.25,0.125,32,< 0.06,> 64,32,> 64,0.125,7.98,
C/C(=C\c1ncc(-c2cc([N+](=O)[O-])cs2)o1)C[C@@H]1OC[C@H](C[C@@H]2O[C@H]2[C@@H](C)[C@H](C)O)[C@@H](O)[C@H]1O,> 64,32,> 64,< 0.06,> 64,< 0.06,< 0.06,32,< 0.06,< 0.06,32,< 0.06,64,16,32,< 0.06,6.87,
C/C(=C\c1ncc(-c2csc([N+](=O)[O-])c2)o1)C[C@@H]1OC[C@H](C[C@@H]2O[C@H]2[C@@H](C)[C@H](C)O)[C@@H](O)[C@H]1O,16,32,> 64,0.125,64,< 0.06,< 0.06,32,< 0.06,0.125,32,< 0.06,64,16,64,0.125,4.45,
C/C(=C\c1ncc(-c2ncc([N+](=O)[O-])n2C)o1)C[C@@H]1OC[C@H](C[C@@H]2O[C@H]2[C@@H](C)[C@H](C)O)[C@@H](O)[C@H]1O,0.5,> 64,> 64,0.25,> 64,0.5,0.25,> 64,< 0.06,2,64,1,> 64,> 64,> 64,< 0.06,,IC50 [22]: 0.0007 µg/mL
CN[C@H](CC(C)C)C(=O)N[C@H]1C(=O)N[C@@H](CC(N)=O)C(=O)N[C@H]2C(=O)N[C@H]3C(=O)N[C@H](C(=O)N[C@H](C(=O)O)c4cc(O)cc(O)c4-c4cc3ccc4O)[C@H](O)c3ccc(c(Cl)c3)Oc3cc2cc(c3O[C@@H]2O[C@H](CO)[C@@H](O)[C@H](O)[C@H]2O[C@H]2C[C@](C)(N)[C@H](O)[C@H](C)O2)Oc2ccc(cc2Cl)[C@H]1O [VANCOMYCIN],,,,,,,,,,,,,,,,,,CD50 (Mus musculus [1]): 3.8 mg/kg

# — ChEMBL document CHEMBL1129731, “The chemistry of pseudomonic acid. 17. Dual-action C-1 oxazole derivatives of pseudomonic acid having an extended spectrum of antibacterial activity” (J Med Chem, 1996)
